Data on eleven compounds can be found in ChEMBL document CHEMBL2440016, “Targeting the human parasite Leishmania donovani: discovery of a new promising anti-infectious pharmacophore in 3-nitroimidazo[1,2-a]pyridine series” (Bioorg Med Chem, 2013).

One may read the IC50 as the midpoint of a concentration-inhibition curve. As usually defined, the CC50 is the concentration giving 50% cytotoxicity. Higher therefore signals better tolerance by the cells.

Data set [1] concerns Leishmania donovani. Description: Antimicrobial activity against Leishmania donovani MHOM/IN/00/DEVI amastigotes infected in mouse J774.1 cells after 120 hrs by microscopic analysis. Type of data set: functional, organism-based. The following applies: J774.1, 120 h. In a few lines: (§1)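 J774A.1 macrophages seeded at 5x10⁴ cells/mL, 24 h at 37 °C, 6% CO2. L. donovani promastigotes acidified 24 h at 27 °C in Schneider 20% FCS pH 5.4, then used to infect at 10:1 for 24 h. Compounds added in duplicate, final DMSO <0.5%, 120 h at 37 °C. Cells methanol-fixed and Giemsa-stained, ≥200 cells counted for % infected. IC50 by non-linear regression, mean of three independent experiments.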

Another data set relates to Leishmania infantum. Description: Antimicrobial activity against Leishmania infantum MCAN/ES/98/LLM-877 promastigotes after 72 hrs by MTT assay. Format: functional, organism-based. To be noted: MCAN/ES/98/LLM-877, 72 h. In a few lines: (§2)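 Log-phase promastigotes in Schneider's medium with 20% FCS, 2 mM L-glutamine and penicillin/streptomycin, at 10⁶ parasites/mL. Compound dilutions run in duplicate, final DMSO <0.5%, 72 h at 27 °C. MTT 0.5 mg/mL for 6 h at 27 °C, formazan dissolved in DMSO, A570.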
(In general: Tetrazolium assays rely on reduction of a dye to a coloured formazan, in cell work by metabolically active cells.)

The nature of data set [2]: Cytotoxicity against mouse J774.1 cells after 72 hrs by MTT assay. Format: cell-based. To be noted: for CC50 at 72 h: J774.1 cells; for CC50: j774.1, 72 h. In outline:
(§3)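 Cells plated in RPMI with 10% FCS, L-glutamine and penicillin/streptomycin, 24 h at 37 °C, 6% CO2. Compound dilutions then added for 72 h. MTT 0.5 mg/mL in PBS for 2 h, formazan dissolved in DMSO, A570 with 630 nm reference. Viability taken as % of untreated control. Doxorubicin served as positive control. CC50 from the dose-response curve.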

Data set [3] in a line: (§4) Cytotoxicity against human HepG2 cells after 72 hrs by MTT assay. Type of data set: cell-based. The following applies: HepG2 cells. In a few lines:
as §3

For data set [4], the system named is Leishmania donovani. Description: Antimicrobial activity against Leishmania donovani MHOM/IN/00/DEVI promastigotes after 72 hrs by MTT assay. Type of data set: functional, organism-based. In outline:
as §2

The nature of data set [5]: Selectivity index, ratio of CC50 for human HepG2 cells to IC50 for Leishmania donovani MHOM/IN/00/DEVI. Format: functional. In outline: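 SI = HepG2 CC50 / L. donovani IC50.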
A short description of data set [6]: Selectivity ratio of IC50 for Plasmodium falciparum K1 to IC50 for Leishmania infantum MCAN/ES/98/LLM-877 promastigotes. Type of data set: functional.
Data set [7] in a line: Selectivity index, ratio of CC50 for mouse J774.1 cells to IC50 for Leishmania donovani MHOM/IN/00/DEVI. Format: functional.
The test system of a further data set is Plasmodium falciparum. Description: Antiplasmodial activity against Plasmodium falciparum K1 infected in human erythrocytes after 72 hrs by SYBR Green I fluorescence assay. Format: functional, organism-based. To be noted: K1, 72 h. In a few lines: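 K1 strain, resistant to chloroquine, pyrimethamine and proguanil, grown in A+ human erythrocytes with RPMI 1640, HEPES, NaHCO3 and 10% A+ serum. Rings synchronized with 5% sorbitol. Compounds tested at 2% hematocrit and 1% parasitaemia, 72 h at 37 °C in 5% O2, 5% CO2, in triplicate. DNA read by SYBR Green I lysis, 15 min, ex 497/em 520 nm. IC50 from three independent experiments.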

Data set [8] in a line: Selectivity ratio of IC50 for Plasmodium falciparum K1 to IC50 for Leishmania donovani MHOM/IN/00/DEVI amastigotes. Format: functional.
Data set [9] can be described thus: Selectivity ratio of IC50 for Plasmodium falciparum K1 to IC50 for Leishmania donovani MHOM/IN/00/DEVI promastigotes. Type of data set: functional.
Data set [10] relates to Leishmania donovani. Nature of the data set: Antimicrobial activity against Leishmania donovani amastigotes. Format: functional, organism-based. In outline:
as §1

Another data set concerns HepG2. The data set is described as §4. Format: cell-based. The following applies: hepg2, 72 h. In a few lines: as §3
The subject of data set [11] is Leishmania donovani. Nature of the data set: Antimicrobial activity against Leishmania donovani promastigotes. Format: functional, organism-based. In a few lines: as §2
Where [12] appears, read: Leishmania donovani, MHOM/IN/00/DEVI, 72 h, read-out: IC50.

As for `C[C@@H]1[C@H](O)[C@@H](C)/C=C/C=C/C=C/C=C/C=C/C=C/C=C/[C@H](O[C@@H]2O[C@H](C)[C@@H](O)[C@H](N)[C@@H]2O)C[C@@H]2O[C@](O)(C[C@@H](O)C[C@@H](O)[C@H](O)CC[C@@H](O)C[C@@H](O)CC(=O)O[C@H]1C)C[C@H](O)[C@H]2C(=O)O` [AMPHOTERICIN B], the IC50 was determined as 0.07 µM in the data set on Leishmania donovani [1] and 0.04 µM with Leishmania infantum. Besides, half-maximal cytotoxicity in data set [2] (CC50 at 72 h) was put at 3.1 µM.
`O=[N+]([O-])c1c(CS(=O)(=O)c2ccccc2)nc2c(Br)cc(Br)cn12`: the CC50 at 72 h is greater than 31 µM in data set [3] and greater than 25 µM in data set [2]. The IC50 amounted to 1.8 µM in the data set on Leishmania donovani [4] (setting [12]), 5.5 µM in the data set with Leishmania donovani [1], 3.3 µM in the data set with Leishmania infantum and 16 µM with Plasmodium falciparum. Besides, the “Ratio CC50/IC50” value is greater than 17.2 in data set [5] and greater than 13.4 in data set [7]. The Ratio IC50 in data set [6] turned out to be 4.8; in data set [8] it was 3; in [9], 8.9.
As for `COc1ccc(Sc2c([N+](=O)[O-])cc(C#N)cc2[N+](=O)[O-])cc1`, the IC50 in the data set with Leishmania donovani [10] turned out to be 0.7 µM.
In the case of `O=[N+]([O-])c1c(CS(=O)(=O)c2ccccc2)nc2ccc(-c3ccc4ccccc4c3)cn12`, the CC50 result (with HepG2; in data set [2]) was “ND(Insoluble)” each time. Further, the IC50 entry with Leishmania donovani [4] is “ND(Insoluble)”.
As for `O=[N+]([O-])c1c(CS(=O)(=O)c2ccccc2)nc2ccc(-c3cccc(C(F)(F)F)c3)cn12`, the CC50 result (in the data set on HepG2; in data set [2]) was “ND(Insoluble)” each time. Besides, in the data set on Leishmania donovani [4], the IC50 entry is listed as “ND(Insoluble)”.
Regarding `CCCCCCCCCCCCCCCCOP(=O)([O-])OCC[N+](C)(C)C` [MILTEFOSINE], the IC50 with Leishmania donovani [1] came to 6.8 µM. Moreover, in data set [2], half-maximal cytotoxicity (CC50 at 72 h) was put at 94.6 µM.
In the data set with Plasmodium falciparum, `O=C1C(O)=C([C@H]2CC[C@H](c3ccc(Cl)cc3)CC2)C(=O)c2ccccc21` [ATOVAQUONE] registered an IC50 of 0.0015 µM.
Turning to `COc1ccc(-c2ccc3nc(CS(=O)(=O)c4ccccc4)c([N+](=O)[O-])n3c2)cc1`, the CC50 result (in the data set with HepG2; in data set [2]) was “ND(Insoluble)” in each case. In addition, the IC50 entry with Leishmania donovani [4] was “ND(Insoluble)”.
For the compound `CSc1ccc(OCc2ncc([N+](=O)[O-])n2C)cc1` [FEXINIDAZOLE], the IC50 worked out at 5.6 µM with Leishmania donovani [11] and 2.8 µM in the data set on Leishmania donovani [10].
For `N=C(N)c1ccc(OCCCCCOc2ccc(C(=N)N)cc2)cc1` [PENTAMIDINE], the “Ratio CC50/IC50” value is on record as 0.4 in data set [5] and 0.1 in data set [7]. The IC50 in the data set with Leishmania donovani [1] was greater than 20 µM. The same compound showed a CC50 at 72 h in data set [2] of 1 µM.
As for `O=[N+]([O-])c1c(CS(=O)(=O)c2ccccc2)nc2ccc(Br)cn12`, the CC50 at 72 h in data set [3] was greater than 100 µM; in [2] it was 34.3 µM. Moreover, the IC50 with Leishmania donovani [4] (setting [12]) is 14 µM; in the data set on Leishmania donovani [1] it was greater than 25 µM; with Leishmania infantum, greater than 25 µM; in the data set with Plasmodium falciparum, 41.2 µM. Moreover, the “Ratio CC50/IC50” value was greater than 7.1 in [5] and 2.5 in [7].
